Data set [1] can be described thus: (§1) Extrapolated fraction of biological activity remaining at time zero of stirred aerobic AA8 suspension cultures. The class given is ADME. The note with it: hamster. Summed up: (§2)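 Plateau-phase AA8 cells, 10^6 cells/mL, stirred suspension under 5% CO2 in air or N2. Supernatants sampled over time (spun 1300g × 1 min) and dilutions assayed against log-phase UV-4 (seeded 3 × 10^3 cells/mL, 24 h earlier), 4-day continuous exposure, methylene blue staining. Activity remaining = IC50 at time zero / apparent IC50; half-life and zero-time intercept from log-linear regression.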

Data set [2] relates to CHO-AA8. Kind of data set: Inhibitory activity to reduce cell density by 50% of AA8 cells under aerobic conditions. The class given is functional, cell-based. The note with it: Cricetulus griseus. The gist of the method: (§3)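 Microassay: 200 AA8 or 300 UV-4 viable cells/well plus 5000 irradiated (35 Gy) AA8 feeder cells. Serial 2-fold drug dilutions added after 24 h. Plates held 18 h at 37 °C in chambers flushed with 5% CO2 in air or in N2 (with 1% H2, Pd catalyst). Then washed, grown 72-78 h, stained with methylene blue, A620−A405. IC50 vs 50% of control; three independent experiments.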

The nature of data set [3]: Ratio of growth inhibition of compound to reduce cell density by 50% of repair deffective mutant UV-4 cells in 96-well cultures under aerobic and hypoxic conditions (air/N2). The class given is functional. Summed up:
as §3

A short description of data set [4]: Half life of extracellular bioactivity assessed by bioassay of culture supernatant against hypoxic UV-4 cells. The class given is ADME, cell-based, Cricetulus griseus, UV4. The note with it: chinese hamster, hypoxic UV-4 cell cultures (culture supernatant). Summed up:
as §2

A short description of data set [5]: Ratio for […], expressed as hypersensitivity factor under aerobic conditions. The class given is functional. Summed up: as §3
Data set [6] is described as follows: Total compound concentration in AA8 suspension cultures at zero time. The class given is ADME. The note with it: hamster.
The test system of data set [7] is UV4. Kind of data set: Inhibitory ativity to reduce cell density by 50% of repair deffective mutant UV-4 cells in 96-well cultures under aerobic conditions. The class given is functional, cell-based. Particulars: Cricetulus griseus; call rule not given here. Summed up:
as §3

The test system of data set [8] is UV4. Kind of data set: Inhibitory concentration required to reduce cell density in UV-4 cells to 50% of controls (cells were exposed to compound for 4 days continuously). The class given is functional, cell-based. Particulars: Cricetulus griseus, UV4, 96 h. The gist of the method:
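UV-4 cells seeded at 3 × 10^3 cells/mL about 24 h before drug, exposed continuously for 4 days, then methylene blue staining. IC50 = concentration reducing absorbance to 50% of controls; six determinations.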

Data set [9] can be described thus: Ratio of growth inhibition of compound to reduce cell density by 50% of AA8 cells under aerobic and hypoxic conditions (air/N2). The class given is functional, CHO-AA8. The gist of the method: as §3
Data set [10] in a line: Extrapolated fraction of biological activity remaining at time zero of hypoxic AA8 suspension cultures. The note with it: hamster. The class given is ADME. The gist of the method:
as §2

The nature of data set [11]: Half life of extracellular bioactivity assessed by bioassay of culture supernatant against aerobic UV-4 cells. The class given is ADME, cell-based, Cricetulus griseus, UV4. The note with it: chinese hamster, aerobic UV-4 cell cultures (culture supernatant). Summed up:
as §2

Data set [12] is described as follows: Hypersensitivity factor (HF) of IC50 (AA8) / IC50 (EM-9) of compound for repair deffective mutants. The class given is functional. The gist of the method:
(§4)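 Miniassay: AA8, UV-4, UV-5 or EM-9 cells were seeded at 2 × 10^4 cells/mL in 24-well dishes. After 24 h, five 2-fold serial concentrations were added in duplicate and held 4 h at 37 °C. Cells were washed, grown 30 h more, trypsinized and counted electronically. IC50 is 50% of mean control cell density. HF = IC50(AA8)/IC50(mutant), mean ± SE of 2–4 experiments.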

Data set [13] in a line: Hypersensitivity factor (HF) of IC50 (AA8) / IC50 (UV-4) of compound for repair deffective mutants. The class given is functional. Summed up:
as §4

Data set [14] is described as follows: Hypersensitivity factor (HF) of IC50 (AA8) / IC50 (UV-5) of compound for repair deffective mutants. The class given is functional. Summed up:
as §4

A short description of data set [15]: Half life of extracellular bioactivity assessed by bioassay of culture supernatant against aerobic UV-4 cells; No statistically significant trend with time. The class given is ADME, cell-based, Cricetulus griseus. Particulars: chinese hamster, uv4. The gist of the method: as §2
Data set [16] relates to CHO-AA8. Described as §1. The class given is functional, Cricetulus griseus. Summed up: as §2
Data set [17] can be described thus: Ratio for hypoxic AA8/ hypoxic UV-4, expressed as hypersensitivity factor under hypoxic conditions. The class given is functional. The gist of the method:
as §3

pIC50: −log10 of the molar value.

For the compound `COc1ccc([N+](=O)[O-])c2c(NCCCN(C)C)c3ccccc3nc12`, the A0 was 0.76 in data set [1] and 0.78 in data set [10]. Further, the pIC50 (as a rule, the IC50 on a negative log10 scale, so that one unit is a factor of ten) is 6.21 in the data set on CHO-AA8 [2], 7.20 with UV4 [7] and 7.84 in the data set on UV4 [8]. Also, the Ratio in data set [3] stood at 4.2; in data set [5] it was 7.8; in data set [9], 5.3. Also, the half-life (as a rule, the time in which the quantity being followed falls by half) in data set [4] is 5.2 h; in [11] it was 14 h. This compound displayed a CO in data set [6] of 3 mM.
In the case of `O=C(O)CCCc1ccc(N(CCCl)CCCl)cc1`, the Ratio in data set [12] is 0.69; in [13] it was 43; in data set [14], 1.4.
With `CN(C)CCCNc1c2ccccc2nc2cccc([N+](=O)[O-])c12` [NITRACRINE], the A0 in data set [1] was 0.86; in data set [10] it was 0.98. Also, the negative-log IC50 (pIC50) is 7.58 with CHO-AA8 [2], 8.70 in the data set on UV4 [7] and 9.18 in the data set on UV4 [8]. Further, the Ratio in [3] stood at 3.8; in [5], 14.9; in data set [12], 1.8; in data set [13], 12.8; in data set [14] it was 8. Besides, the values for the half-life in [4] and in data set [11] were 0.84 h and 7.3 h, respectively. This compound displayed a CO in data set [6] of 0.04 mM.
Regarding `CCOS(C)(=O)=O` [METHANESULFONIC ACID ETHYL ESTER], the results for the Ratio in data set [12], in data set [13] and in data set [14] were 6.3, 1.3 and 1.2, respectively.
Regarding `Cc1ccc([N+](=O)[O-])c2c(NCCCN(C)C)c3ccccc3nc12`, the A0 in data set [1] is recorded as 0.65; in [10] it was 1.12. Besides, the values for the negative logarithm of the IC50 (pIC50) in the data set with CHO-AA8 [2], in the data set with UV4 [7] and with UV4 [8] were 7.12, 8.10 and 8.78, respectively. Further, the figures for the Ratio in data set [3], in [5] and in [9] were 4.6, 9 and 5, respectively. This compound also showed a half-life in [4] of 0.99 h. For the same compound, the CO in data set [6] was found to be 0.2 mM. The T1/2 result in data set [15] is recorded as “Not Active”.
Turning to `COc1cc(NS(C)(=O)=O)ccc1Nc1c2ccccc2nc2ccccc12`, the Ratio worked out at 0.68 in data set [12], 0.9 in [13] and 0.9 in data set [14].
In the case of `COC(=O)c1ccc([N+](=O)[O-])c2c(NCCCN(C)C)c3ccccc3nc12`, the negative-log IC50 (pIC50) in the data set on CHO-AA8 [2] is 5.54; in the data set with UV4 [7], 5.71; with UV4 [8], 6.23. Besides, the Ratio in [3] amounted to 1.2; in data set [5], 1.5; in data set [17] it was 1.5; in data set [9], 1.2. This compound also had a half-life in [4] of 3.9 h. In [6], this compound returned a CO of 0.01 mM. Further, the T1/2 result in data set [15] was “Not Active”. Also, the A0 is 0.47 in the data set on CHO-AA8 [16] and 0.45 in data set [10].
Take `O=[N+]([O-])c1cc[n+]([O-])c2ccccc12` [4-NITROQUINOLINE-1-OXIDE]: the Ratio in data set [12] is 0.8; in [13] it was 17; in [14], 16.
For `CN(C)CCCNc1c2ccccc2nc2ccccc12`, in that order: 0.78, 1.03 and 0.87.
As to `CO[C@@]12[C@H](COC(N)=O)C3=C(C(=O)C(C)=C(N)C3=O)N1C[C@@H]1N[C@@H]12`, the Ratio in data set [12] was found to be 0.78; in [13], 86; in data set [14] it was 2.35.
On to `CN(C)CCCNc1c2ccccc2nc2c(N(C)C)ccc([N+](=O)[O-])c12`, for which the A0 was 0.78 in [1] and 0.68 in [10]. Further, the values for the pIC50 in the data set with CHO-AA8 [2], in the data set on UV4 [7] and in the data set with UV4 [8] were 4.72, 5.21 and 6.39, respectively. Further, the Ratio in data set [3] amounted to 2.3; in [5] it was 2.1; in data set [9] it was 3.3. Also, the half-life was 2.3 h in data set [4] and 4.8 h in data set [11].
As to `CC(=O)OCCN(CCOC(C)=O)c1ccc([N+](=O)[O-])c2c(NCCCN(C)C)c3ccccc3nc12`, the values for the A0 in data set [1] and in [10] were 1.11 and 1.03, respectively. Moreover, the values for the pIC50 in the data set with CHO-AA8 [2], in the data set with UV4 [7] and with UV4 [8] were 4.37, 4.94 and 5.46, respectively. The Ratio in [3] was determined as 4.8; in data set [5], 4.8; in data set [9], 4.5. Further, the half-life in data set [4] was 8.4 h; in [11], 18 h.
For the compound `CN(C)CCCNc1c2ccccc2nc2c(Cl)ccc([N+](=O)[O-])c12`, the A0 is listed as 0.79 in [1] and 0.56 in data set [10]. Moreover, the pIC50 in the data set on CHO-AA8 [2] is 7.48; in the data set on UV4 [7], 8.48; in the data set on UV4 [8], 9.21. The Ratio in data set [3] is 4.9; in data set [5] it was 13; in data set [9], 3.7. For the same compound, the half-life in data set [4] was 0.68 h; in data set [11] it was 4.3 h. In data set [6], this compound displayed a CO of 0.04 mM.
On to `CN(C)CCCNc1c2ccccc2nc2c(F)ccc([N+](=O)[O-])c12`, for which the A0 is listed as 0.64 in data set [1] and 0.84 in [10]. In addition, the figures for the pIC50 in the data set on CHO-AA8 [2], in the data set on UV4 [7] and in the data set with UV4 [8] were 6.60, 7.92 and 8.70, respectively. Also, the Ratio was determined as 1.4 in data set [3], 21 in data set [5] and 1.3 in data set [9]. For the same compound, the half-life in [4] is 0.77 h; in data set [11], 0.91 h. In data set [6], this compound came in with a CO of 0.1 mM.
Regarding `CN(C)CCCNc1c2ccccc2nc2c(N(CCO)CCO)ccc([N+](=O)[O-])c12`, the negative-log IC50 (pIC50) is 4.21 with CHO-AA8 [2] and 4.71 in the data set on UV4 [7].

The record behind these values is ChEMBL document CHEMBL1124676, “Hypoxia-selective antitumor agents. 2. Electronic effects of 4-substituents on the mechanisms of cytotoxicity and metabolic stability of nitracrine derivatives” (J Med Chem, 1989).
